Data reported in ChEMBL document CHEMBL5357069, “Development of a GC-376 Based Peptidomimetic PROTAC as a Degrader of 3-Chymotrypsin-like Protease of SARS-CoV-2” (ACS Med Chem Lett, 2024).
Activity calls are given as the source filed them. The calls are words filed in the database; no cut-off is given here.

Tests used:
[1] = target: Replicase polyprotein 1ab (Severe acute respiratory syndrome coronavirus 2, UniProt P0DTD1); assay: Inhibition of N-terminal 6xHis-tagged SARS-CoV-2 3CLPro expressed in Escherichia coli BL21(DE3) using Hi-lyte Fluor-488-ESATLQSGLRKAK-(QXL-520)-NH2 as substrate preincubated for 10 mins followed by substrate addition measured for 30 mins by fluorometric assay
[2] = target: Replicase polyprotein 1ab (Severe acute respiratory syndrome coronavirus 2) (UniProt P0DTD1); assay: Binding affinity to SARS-CoV-2 3CLPro assessed as covalent complex formation by MALDI TOF mass spectrometry
[3] = target: Replicase polyprotein 1ab (Severe acute respiratory syndrome coronavirus 2) (UniProt P0DTD1); assay: Binding affinity to monomeric form of SARS-CoV-2 3CLPro assessed as change in chemical shift by NMR spectroscopy
[4] = target: Replicase polyprotein 1ab (Severe acute respiratory syndrome coronavirus 2) (UniProt P0DTD1); assay: Binding affinity to dimeric form of SARS-CoV-2 3CLPro assessed as change in chemical shift by NMR spectroscopy
Outline: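 Solution NMR titration of dimeric 3CLPro with the ligand up to a 1:1 protein:ligand molar ratio, following loss of free-protein signals and appearance of adduct signals.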

[5] = target: Replicase polyprotein 1ab (Severe acute respiratory syndrome coronavirus 2) (UniProt P0DTD1); assay: Reversible binding affinity to SARS-CoV-2 3CLPro using fluorogenic substrate assessed as covalent complex formation preincubated for 30 mins followed by substrate addition by MALDI TOF mass spectrometry
Outline: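 Reversibility by dilution: enzyme incubated 30 min with or without large compound excess, then diluted 100-fold into buffer with fluorogenic substrate; initial velocities from progress curves compared against compound-free enzyme.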

[6] = target: T1, Protein cereblon/Replicase polyprotein 1ab (Severe acute respiratory syndrome coronavirus 2) (UniProt Q96SW2+P0DTD1); assay: PROTAC activity at CRBN/C-terminal HA epitope-tagged SARS-CoV-2 3CLPro transfected in human HeLa cells assessed as degradation of 3CLPro upto 80 uM by immunoblot analysis; type: cell-based
Outline: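 HeLa cells stably expressing C-terminally HA-tagged 3CLPro (lentiviral, puromycin-selected) treated 24 h at a range of concentrations; lysates immunoblotted, 3CLPro normalized to actin.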

[7] = target: T1, Protein cereblon/Replicase polyprotein 1ab (Severe acute respiratory syndrome coronavirus 2); assay: PROTAC activity at CRBN/C-terminal HA epitope-tagged SARS-CoV-2 3CLPro transfected in human HeLa cells assessed as degradation of 3CLPro at 80 uM incubated upto 48 hrs by immunoblot analysis; type: cell-based
Outline: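 Time course in HeLa cells stably expressing C-terminally HA-tagged 3CLPro (lentiviral transduction, puromycin selection), treated at 80 μM; whole-cell extracts immunoblotted, 3CLPro band normalized to actin.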

HeLa = assay: Cytotoxicity against human HeLa cells assessed as cell viability upto 80 uM incubated for 72 hrs by MTT assay; type: toxicity, cell-based
Outline: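 HeLa cells exposed to compound for 72 h at a series of concentrations; viability read by MTT assay.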

[8] = target: Replicase polyprotein 1ab (Severe acute respiratory syndrome coronavirus 2) (UniProt P0DTD1); assay: Inhibition of N-terminal 6xHis-tagged SARS-CoV-2 3CLPro expressed in Escherichia coli BL21(DE3) using Hi-lyte Fluor-488-ESATLQSGLRKAK-(QXL-520)-NH2 as substrate at 100 uM preincubated for 10 mins followed by substrate addition measured for 30 mins by fluorometric assay relative to control; conditions: time 40.0 min
[9] = target: Replicase polyprotein 1ab (Severe acute respiratory syndrome coronavirus 2) (UniProt P0DTD1); assay: Inhibition of N-terminal 6xHis-tagged SARS-CoV-2 3CLPro expressed in Escherichia coli BL21(DE3) using Hi-lyte Fluor-488-ESATLQSGLRKAK-(QXL-520)-NH2 as substrate at 10 uM preincubated for 10 mins followed by substrate addition measured for 30 mins by fluorometric assay relative to control; conditions: time 40.0 min

SMILES | IC50 [1] | Activity [2] | Activity [3] | Activity [4] | Activity [5] | Activity [6] | Activity [7] | Activity (HeLa) | inhibition [8] | inhibition [9]
COC(=O)/C=C/[C@H](C[C@@H]1CCNC1=O)NC(=O)[C@H](CC(C)C)NC(=O)OCc1ccccc1 | 1.35 µM | Active |  |  |  |  |  |  |  | 
CC(C)C[C@H](NC(=O)OCc1ccccc1)C(=O)N[C@H](/C=C/C(=O)N1CCN(CC2CCN(c3cc4c(cc3F)C(=O)N(C3CCC(=O)NC3=O)C4=O)CC2)CC1)C[C@@H]1CCNC1=O (stereo partly drawn) | 21.2 µM | Active | inactive | Active | Active | Active | Active | Non-Toxic |  | 
COC(=O)/C=C/[C@H](C[C@@H]1CCNC1=O)NC(=O)[C@H](Cc1ccccc1)NC(=O)[C@@H](NC(=O)CCC(=O)N1CCN(C(=O)C2CCN(c3cccc4c3C(=O)N(C3CCC(=O)NC3=O)C4=O)CC2)CC1)C(C)C (stereo partly drawn) | > 100 µM |  |  |  |  |  |  |  | 64% | 0%
